Assay results as given in publication PMC9314948 (Diabetes, Obesity & Metabolism, 2022).
Several values for one entry are separate records, joined by “and”; a condition that tells them apart may be missing. Equal entries are not always repeated.

Tests used:
obese women [1] = test: Study B: blood pressure withdrawal criteria; type: in vivo, human; conditions: 2.5 mg/2.0 mg dosing regimen
Procedure, shortened: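 Crossover regimen of 2.5 mg SC 1 h before breakfast and 2.0 mg 1 h before lunch over a 4-day period. Blood pressure is measured daily pre- and postdose after ≥5 min seated. Subjects are withdrawn unless systolic <155 mmHg and diastolic <95 mmHg at all assessments.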

[2] = Study A: accumulation of plasma bremelanotide concentration; type: in vivo, human; conditions: plasma 1 h after first dose of the day, SC 3 times daily
Procedure, shortened: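 Day 1 doses are 1.25 mg then 1.0 mg twice; later days are 2.5 mg then 2.0 mg twice. Plasma is sampled 1 h after the first daily dose on days 2, 8 and 15. Day 8/day 2 and day 15/day 2 ratios are computed, with accumulation defined as mean ratio 95% CI >1.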

obese women [3] = test: Study A: adverse events; type: in vivo, human; conditions: across Study A and Study B, subjects receiving bremelanotide
Procedure, shortened: (§1)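 Treatment-emergent AEs, including SAEs, are recorded throughout both inpatient placebo-controlled, double-blind SC trials in premenopausal obese women, alongside vital signs, ECG, clinical laboratory tests and physical examination. The safety population is all randomized subjects given ≥1 dose.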

[4] = Study B: pharmacokinetics of SC bremelanotide; type: in vivo, human; conditions: mean ± SD; for Cavg (D1) / Cmax (D1) / Cavg / RACC3.5 (ratio of day 4/day 1 concentrations 3.5 h postdose) / Tmax / Cmax: Study B; for Cmax (D1) / AUC(0-t) / Cmax: plasma; for Cavg: full dosing interval; for AUC(0-t): AUC0−3.5, Study B
Procedure, shortened: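 A further sample is taken on day 4 at 3.5 h postdose. Plasma levels are measured by HPLC-MS/MS and analysed non-compartmentally. RACC3.5 is the day 4/day 1 ratio at 3.5 h postdose.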

obese women [5] = test: Study B: caloric intake and body weight; type: in vivo, human
Procedure, shortened: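 Double-blind crossover in inpatient obese women with six randomized sequences of three 4-day regimens separated by 5-day washouts: placebo/placebo, 2.5/2.0 mg, or 2.5 mg/placebo, given SC 1 h before breakfast and lunch. Meals are weighed before and after eating, and snacks are allowed 18:00-midnight. Subjects are weighed each morning before breakfast in underwear or scrubs. ITT analysis uses MMRM for intake and ANCOVA for weight change, with two-sided p.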

rat model = conditions: ref Palatin Technologies, Inc. data on file; cited from earlier work
murine model = conditions: ref Palatin Technologies, Inc. data on file; cited from earlier work
obese women [6] = test: Study A: body weight, caloric intake and waist circumference; type: in vivo, human; conditions: not significant vs placebo (1.24%)
obese women [7] = test: Study B: adverse events; type: in vivo, human
Procedure, shortened: as §1

obese women [8] = test: Study A: blood pressure; type: in vivo, human; conditions: over the course of the study, also seen with placebo
Procedure, shortened: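 Study A, three-times-daily SC dosing for 15 days. Blood pressure is taken at screening, on the 2 days before dosing, on the day after dosing, and 15 min predose and 1 h postdose at each dose on days 1-15, with subjects seated ≥5 min. Continuation requires systolic <155 and diastolic <95 mmHg. Post- vs predose changes are summarized descriptively by visit and treatment.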

[9] = once-daily (2.5 mg/0 mg) SC, dose 1, n = 17-22
[10] = once-daily (2.5 mg/0 mg) SC, n = 17-22
[11] = twice-daily (2.5 mg/2.0 mg) SC, dose 1, n = 19-20
[12] = twice-daily (2.5 mg/2.0 mg) SC, n = 19-20
[13] = human, in vivo, sc, once-daily (2.5 mg/0 mg) SC, n = 17-22
[14] = human, in vivo, sc, twice-daily (2.5 mg/2.0 mg) SC, n = 19-20
[15] = once-daily (2.5 mg/0 mg) SC, 4-day period, n = 22
[16] = twice-daily (2.5 mg/2.0 mg) SC, 4-day period, n = 20

## CCCC[C@H](NC(C)=O)C(=O)N[C@H]1CC(=O)NCCCC[C@@H](C(=O)O)NC(=O)[C@H](Cc2c[nH]c3ccccc23)NC(=O)[C@H](CCCNC(=N)N)NC(=O)[C@@H](Cc2ccccc2)NC(=O)[C@H](Cc2c[nH]cn2)NC1=O [bremelanotide]
Obese women [1]
  Subjects withdrawn while receiving the regimen: No subjects
[2]
  Mean ratio of day 8/day 2 bremelanotide concentrations: 1.0
  Mean ratio of day 15/day 2 bremelanotide concentrations: 1.1
Obese women [3]
  Subjects experiencing nausea: 18% to 30
[4]; [9]
  Cavg (D1): 51.6 ± 10.1 ng/mL
  Cmax (D1): 75.1 ± 16.1 ng/mL
[4]; [10]
  Cavg: 25.2 ± 4.7 ng/mL
  RACC3.5 (ratio of day 4/day 1 concentrations 3.5 h postdose): 1.0 ± 0.3
  Tmax: 1.0 ± 0.3 h
[4]; [11]
  Cavg (D1): 50.2 ± 9.4 ng/mL
  Cmax (D1): 75.2 ± 16.3 ng/mL
[4]; [12]
  Cavg: 41.7 ± 9.3 ng/mL
  RACC3.5 (ratio of day 4/day 1 concentrations 3.5 h postdose): 1.0 and 1.0 ± 0.1
[4]; [13]
  AUC(0-t): 181 ± 35.4 ng·h/mL
  Cmax: 75.1 ± 16.1 ng/mL
[4]; [14]
  AUC(0-t): 176 ± 32.6 ng·h/mL
  Cmax: 83.8 ± 15.6 ng/mL
[4]; human, in vivo, sc, t max (D1), once-daily (2.5 mg/0 mg) SC, dose 1, n = 17-22
  Tmax: 1 ± 0.3 h
[4]; human, in vivo, sc, t max (D1), twice-daily (2.5 mg/2.0 mg) SC, dose 1, n = 19-20
  Tmax: 0.9 ± 0.4 h
[4]; human, in vivo, sc, t max, twice-daily (2.5 mg/2.0 mg) SC, n = 19-20
  Tmax: 3.3 ± 2 h
Obese women [5]; once or twice daily, all four treatment days, p < 0.001
  Daily caloric intake versus placebo: significantly lower
Obese women [5]; once-daily (2.5 mg/0 mg) SC, p = .0805
  Weight loss after 4 days versus placebo: numerically greater than weight loss observed in placebo‐treated subjects, but the difference did not reach statistical significance
Obese women [5]; twice-daily (2.5 mg/2.0 mg) SC, ITT, placebo 0.9 kg, p < .001
  Mean weight loss from baseline after 4 days: 1.7 kg
Rat model
  Body weight: reduced
  Food intake: reduced
Murine model
  Body weight: reduced
  Food intake: reduced
Obese women [6]
  Mean decrease in waist circumference from baseline to day 16: 1.63%
Obese women [7]; [15]
  AE leading to treatment discontinuation: Nausea: 1 (4.5) n (%)
  AE leading to treatment discontinuation: Vomiting: 1 (4.5) n (%)
  AE: Decreased appetite: 2 (9.1) n (%)
  AE: Ephelides: 0 n (%)
  AE: Feeling hot: 2 (9.1) n (%)
  AE: Flatulence: 1 (4.5) n (%)
  AE: Flushing: 4 (18.2) n (%)
  AE: Headache: 2 (9.1) n (%)
  AE: Injection site erythema: 9 (40.9) n (%)
  AE: Injection site pain: 7 (31.8) n (%)
  AE: Injection site pruritus: 2 (9.1) n (%)
  AE: Injection site reaction: 16 (72.7) n (%)
  AE: Injection site swelling: 2 (9.1) n (%)
  AE: Libido increased: 3 (13.6) n (%)
  AE: Nausea: 4 (18.2) n (%)
  AE: Pigmentation disorder: 6 (27.3) n (%)
  AE: Procedural dizziness: 2 (9.1) n (%)
  AE: Skin hyperpigmentation: 0 n (%)
  AE: Vessel puncture site haemorrhage: 0 n (%)
  Subjects experiencing an AE leading to treatment discontinuation: 2 (9.1) n (%)
  Subjects experiencing ≥1 AE: 21 (95.5) n (%)
  Subjects experiencing ≥1 AE: Mild: 21 (95.5) n (%)
  Subjects experiencing ≥1 AE: Moderate: 4 (18.2) n (%)
  Subjects experiencing ≥1 AE: Severe: 0 n (%)
  Subjects experiencing ≥1 treatment‐related AE: 21 (95.5) n (%)
  Treatment‐related AE: Decreased appetite: 2 (9.1) n (%)
  Treatment‐related AE: Ephelides: 0 n (%)
  Treatment‐related AE: Feeling hot: 2 (9.1) n (%)
  Treatment‐related AE: Flatulence: 1 (4.5) n (%)
  Treatment‐related AE: Flushing: 4 (18.2) n (%)
  Treatment‐related AE: Headache: 2 (9.1) n (%)
  Treatment‐related AE: Injection site erythema: 9 (40.9) n (%)
  Treatment‐related AE: Injection site pain: 7 (31.8) n (%)
  Treatment‐related AE: Injection site pruritus: 2 (9.1) n (%)
  Treatment‐related AE: Injection site reaction: 16 (72.7) n (%)
  Treatment‐related AE: Injection site swelling: 2 (9.1) n (%)
  Treatment‐related AE: Libido increased: 3 (13.6) n (%)
  Treatment‐related AE: Nausea: 4 (18.2) n (%)
  Treatment‐related AE: Pigmentation disorder: 6 (27.3) n (%)
  Treatment‐related AE: Skin hyperpigmentation: 0 n (%)
Obese women [7]; once-daily bremelanotide, nausea, vomiting, hypersensitivity, dizziness, headache
  Number of SAEs reported (in a single subject): Five
Obese women [7]; [16]
  AE leading to treatment discontinuation: Vomiting: 1 (5.0) n (%)
  AE: Decreased appetite: 0 n (%)
  AE: Ephelides: 2 (10.0) n (%)
  AE: Feeling hot: 0 n (%)
  AE: Flatulence: 3 (15.0) n (%)
  AE: Flushing: 3 (15.0) n (%)
  AE: Headache: 4 (20.0) n (%)
  AE: Injection site erythema: 5 (25.0) n (%)
  AE: Injection site pain: 8 (40.0) n (%)
  AE: Injection site pruritus: 3 (15.0) n (%)
  AE: Injection site reaction: 20 (100) n (%)
  AE: Injection site swelling: 2 (10.0) n (%)
  AE: Libido increased: 2 (10.0) n (%)
  AE: Nausea: 4 (20.0) n (%)
  AE: Pigmentation disorder: 2 (10.0) n (%)
  AE: Procedural dizziness: 0 n (%)
  AE: Skin hyperpigmentation: 3 (15.0) n (%)
  AE: Vessel puncture site haemorrhage: 2 (10.0) n (%)
  Subjects experiencing an AE leading to treatment discontinuation: 1 (5.0) n (%)
  Subjects experiencing ≥1 AE: 20 (100) n (%)
  Subjects experiencing ≥1 AE: Mild: 20 (100) n (%)
  Subjects experiencing ≥1 AE: Moderate: 1 (5.0) n (%)
  Subjects experiencing ≥1 AE: Severe: 0 n (%)
  Subjects experiencing ≥1 SAE: 0
  Subjects experiencing ≥1 treatment‐related AE: 20 (100) n (%)
  Treatment‐related AE: Decreased appetite: 0 n (%)
  Treatment‐related AE: Ephelides: 2 (10.0) n (%)
  Treatment‐related AE: Feeling hot: 0 n (%)
  Treatment‐related AE: Flatulence: 2 (10.0) n (%)
  Treatment‐related AE: Flushing: 3 (15.0) n (%)
  Treatment‐related AE: Headache: 3 (15.0) n (%)
  Treatment‐related AE: Injection site erythema: 5 (25.0) n (%)
  Treatment‐related AE: Injection site pain: 8 (40.0) n (%)
  Treatment‐related AE: Injection site pruritus: 3 (15.0) n (%)
  Treatment‐related AE: Injection site reaction: 20 (100.0) n (%)
  Treatment‐related AE: Injection site swelling: 2 (10.0) n (%)
  Treatment‐related AE: Libido increased: 2 (10.0) n (%)
  Treatment‐related AE: Nausea: 3 (15.0) n (%)
  Treatment‐related AE: Pigmentation disorder: 2 (10.0) n (%)
  Treatment‐related AE: Skin hyperpigmentation: 3 (15.0) n (%)
Obese women [8]
  Decrease from baseline in mean systolic blood pressure: < 10%
